Source: ChEMBL document CHEMBL1145787, “Synthesis and structure-activity relationship of N-substituted 4-arylsulfonylpiperidine-4-hydroxamic acids as novel, orally active matrix metalloproteinase inhibitors for the treatment of osteoarthritis” (J Med Chem, 2003)
pIC50: −log10 of the molar value.

Key:
Interstitial collagenase = biological target: T1, Interstitial collagenase (Homo sapiens, UniProt P03956); assay: In vitro inhibitory activity against matrix metalloprotease-1
T1 sequence (P03956 whole entry): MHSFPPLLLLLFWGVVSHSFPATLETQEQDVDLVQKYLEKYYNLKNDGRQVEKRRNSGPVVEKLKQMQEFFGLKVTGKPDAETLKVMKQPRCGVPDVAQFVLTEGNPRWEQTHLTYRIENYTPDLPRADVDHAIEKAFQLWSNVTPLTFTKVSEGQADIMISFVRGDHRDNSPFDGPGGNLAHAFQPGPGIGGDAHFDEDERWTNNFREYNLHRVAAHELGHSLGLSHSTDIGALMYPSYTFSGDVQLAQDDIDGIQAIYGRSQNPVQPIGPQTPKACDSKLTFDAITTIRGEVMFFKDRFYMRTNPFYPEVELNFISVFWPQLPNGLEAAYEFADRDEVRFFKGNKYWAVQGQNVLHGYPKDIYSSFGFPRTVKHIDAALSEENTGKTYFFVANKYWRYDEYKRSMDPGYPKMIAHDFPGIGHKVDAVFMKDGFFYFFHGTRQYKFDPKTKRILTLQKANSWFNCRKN

Oryctolagus cuniculus = assay: Effect of compound on cartilage in surgically induced osteoarthritis (OA) model in rabbit at 25 mg/kg; type: functional
In short: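 Rabbits had anterior cruciate ligament transection plus meniscectomy in one knee, with sham surgery on the contralateral knee. From day 10 after surgery, groups of 12 were dosed once daily by oral gavage with vehicle, test compound or the RS-130830 reference for 4 weeks. Knee joints were then collected and scored for gross pathological changes by blinded investigators.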

Rattus norvegicus = assay: In vivo inhibition of by Matrix metalloprotease enzyme Sponge-wrapped cartilage assay at 5 mg/kg. po. bid; type: functional
[1] = biological target: T2, Disintegrin and metalloproteinase domain-containing protein 17 (Homo sapiens, UniProt P78536); assay: In vitro inhibitory activity against tumor necrosis factor alpha converting enzyme (TACE).
T2 sequence (P78536 whole entry, the tested form may be a part): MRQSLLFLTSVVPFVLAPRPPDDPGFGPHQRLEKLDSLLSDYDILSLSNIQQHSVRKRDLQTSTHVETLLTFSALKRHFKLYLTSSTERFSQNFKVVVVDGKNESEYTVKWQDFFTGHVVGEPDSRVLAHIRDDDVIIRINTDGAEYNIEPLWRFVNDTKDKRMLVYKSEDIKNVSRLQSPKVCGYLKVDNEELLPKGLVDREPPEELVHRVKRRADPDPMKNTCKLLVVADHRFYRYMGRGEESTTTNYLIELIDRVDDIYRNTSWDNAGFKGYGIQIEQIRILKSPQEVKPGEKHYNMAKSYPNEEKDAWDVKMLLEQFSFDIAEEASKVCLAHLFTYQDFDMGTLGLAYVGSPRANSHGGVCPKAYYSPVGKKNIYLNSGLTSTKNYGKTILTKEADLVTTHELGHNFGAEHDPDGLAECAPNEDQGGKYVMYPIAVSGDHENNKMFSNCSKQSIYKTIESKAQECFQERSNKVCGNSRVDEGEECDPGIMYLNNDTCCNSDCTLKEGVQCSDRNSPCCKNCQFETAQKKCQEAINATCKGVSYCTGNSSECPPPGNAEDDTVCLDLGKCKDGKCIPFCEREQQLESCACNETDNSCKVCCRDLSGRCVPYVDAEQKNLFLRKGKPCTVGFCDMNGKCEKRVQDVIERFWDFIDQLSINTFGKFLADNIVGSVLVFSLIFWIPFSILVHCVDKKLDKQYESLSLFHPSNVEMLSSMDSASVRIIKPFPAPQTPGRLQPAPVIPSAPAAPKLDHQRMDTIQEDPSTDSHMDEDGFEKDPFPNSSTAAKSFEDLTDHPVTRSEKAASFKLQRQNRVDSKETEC

[2] = In vivo inhibitory activity against Matrix metalloprotease enzyme by dialysis implant assay, value are relative to activity of CGS-27023 (64+/-3) at 25 mg/kg. po; type: functional
[3] = biological target: Matrix metalloproteinase-9 (Homo sapiens, UniProt P14780); assay: In vitro inhibitory activity against matrix metalloprotease-9.
Sequence of Matrix metalloproteinase-9 (P14780 whole entry): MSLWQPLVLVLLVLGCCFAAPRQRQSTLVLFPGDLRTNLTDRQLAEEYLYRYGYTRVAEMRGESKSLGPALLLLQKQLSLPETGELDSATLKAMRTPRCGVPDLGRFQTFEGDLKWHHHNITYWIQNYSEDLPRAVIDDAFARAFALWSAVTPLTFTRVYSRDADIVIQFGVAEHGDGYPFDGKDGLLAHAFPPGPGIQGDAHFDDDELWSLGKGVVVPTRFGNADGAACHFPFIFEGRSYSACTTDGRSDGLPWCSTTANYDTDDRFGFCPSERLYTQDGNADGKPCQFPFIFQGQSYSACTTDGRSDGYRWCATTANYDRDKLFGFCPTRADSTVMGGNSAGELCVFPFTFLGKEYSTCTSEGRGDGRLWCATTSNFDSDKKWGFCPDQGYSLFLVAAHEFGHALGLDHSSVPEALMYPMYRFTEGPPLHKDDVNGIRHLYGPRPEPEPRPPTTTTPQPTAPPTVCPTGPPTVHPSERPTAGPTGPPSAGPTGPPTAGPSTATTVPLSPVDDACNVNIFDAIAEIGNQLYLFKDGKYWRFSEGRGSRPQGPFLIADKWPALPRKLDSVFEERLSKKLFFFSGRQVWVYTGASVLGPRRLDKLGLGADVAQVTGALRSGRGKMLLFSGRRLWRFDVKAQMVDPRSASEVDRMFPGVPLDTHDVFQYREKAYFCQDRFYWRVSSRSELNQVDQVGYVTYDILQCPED

[4] = In vivo inhibitory activity against Matrix metalloprotease enzyme by dialysis implant assay, value is relative to activity of CGS-27023 (62+/-5) at 25 mg/kg. po; type: functional
Collagenase 3 = Collagenase 3 (Homo sapiens, UniProt P45452)
[5] = In vivo inhibitory activity against Matrix metalloprotease enzyme by dialysis implant assay, value is relative to activity of CGS-27023 (42+/-2) at 25 mg/kg. po; type: functional
[6] = In vivo inhibition of Matrix metalloprotease enzyme by Sponge-wrapped cartilage assay, value is relative to activity of CGS-27023 (39+/-3) at 25 mg/kg. po. bid; type: functional
[7] = In vivo inhibitory activity against Matrix metalloprotease enzyme by dialysis implant assay, value is relative to activity of CGS-27023 (51+/-3) at 25 mg/kg. po; type: functional
[8] = In vivo inhibition of Matrix metalloprotease enzyme by Sponge-wrapped cartilage assay, value are relative to activity of CGS-27023 (33+/-2) at 25 mg/kg. po. bid; type: functional
[9] = In vivo inhibitory activity against Matrix metalloprotease enzyme by dialysis implant assay, value is relative to activity of CGS-27023 (68+/5-) at 25 mg/kg. po; type: functional
[10] = biological target: T2, Disintegrin and metalloproteinase domain-containing protein 17; assay: Inhibition of Tumor necrosis factor alpha converting enzyme (TACE) at 10 uM
In short: (§1)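 Dose–response curves were not generated when inhibition was below 60% at 10 μM.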

[11] = In vivo inhibitory activity against Matrix metalloprotease enzyme by dialysis implant assay, value is relative to activity of CGS-27023 (60+/-2) at 25 mg/kg. po; type: functional
[12] = In vivo inhibition of Matrix metalloprotease enzyme by Sponge-wrapped cartilage assay, value are relative to activity of RS-130830 (27+/-3) at 10 mg/kg. po. bid; type: functional
[13] = biological target: T3, Interstitial collagenase (Homo sapiens) (UniProt P03956); assay: Inhibition of Matrix metalloprotease-1 at 10 uM; in short: as §1
T3 sequence (whole entry): T1 sequence (P03956 whole entry)

[14] = In vivo inhibitory activity against Matrix metalloprotease enzyme by dialysis implant assay, value is relative to activity of CGS-27023 (64+/-2) at 25 mg/kg. po; type: functional
[15] = In vivo inhibition of Matrix metalloprotease enzyme by Sponge-wrapped cartilage assay, value is relative to activity of RS-130830 (27+/-3) at 10 mg/kg. po. bid; type: functional
[16] = In vivo inhibitory activity against Matrix metalloprotease enzyme by dialysis implant assay, value is relative to activity of CGS-27023 (76+/-3) at 25 mg/kg. po; type: functional
[17] = In vivo inhibitory activity against Matrix metalloprotease enzyme by dialysis implant assay, value is relative to activity of CGS-27023 (61+/-3) at 25 mg/kg. po; type: functional
[18] = In vivo inhibition of Matrix metalloprotease enzyme by Sponge-wrapped cartilage assay, value is relative to activity of RS-130830 (23+/-3) at 10 mg/kg. po. bid; type: functional
[19] = In vivo inhibitory activity against Matrix metalloprotease enzyme by dialysis implant assay, value is relative to activity of CGS-27023 (54+/-2) at 25 mg/kg. po; type: functional
[20] = In vivo inhibitory activity against Matrix metalloprotease enzyme by dialysis implant assay, value are relative to activity of CGS-27023 (73+/-4) at 25 mg/kg. po; type: functional
[21] = In vivo inhibitory activity against Matrix metalloprotease enzyme by dialysis implant assay, value are relative to activity of CGS-27023 (67+/-3) at 25 mg/kg. po; type: functional
[22] = In vivo inhibitory activity against Matrix metalloprotease enzyme by dialysis implant assay, value is relative to activity of CGS-27023 (60+/-3) at 25 mg/kg. po; type: functional
[23] = In vivo inhibitory activity against Matrix metalloprotease enzyme by dialysis implant assay, value is relative to activity of CGS-27023 (75+/-2) at 25 mg/kg. po; type: functional
[24] = In vivo inhibition of Matrix metalloprotease enzyme by Sponge-wrapped cartilage assay, compared to activity of RS-130830 (20+/-2) at 5 mg/kg. po. bid; type: functional
[25] = In vivo inhibition of Matrix metalloprotease enzyme by Sponge-wrapped cartilage assay, compared to activity of RS-130830 (inactive) at 5 mg/kg. po. qd; type: functional
[26] = In vivo inhibition of Matrix metalloprotease enzyme by Sponge-wrapped cartilage assay, value is relative to activity of RS-130830 (40+/-3) at 10 mg/kg. po. bid; type: functional
[27] = In vivo inhibitory activity against Matrix metalloprotease enzyme by dialysis implant assay, value is relative to activity of CGS-27023 (74+/-2) at 25 mg/kg. po; type: functional

SMILES: O=C(NO)C1(CS(=O)(=O)c2ccc(Oc3ccc(Cl)cc3)cc2)CCOCC1 [CTS-1027]
- pIC50 (Interstitial collagenase): 6.63
- gross pathology score at 25 mg/kg (Oryctolagus cuniculus): 7.9 score
- inhibition in vivo at 5 mg/kg (Rattus norvegicus): 20%
- pIC50 [1]: 6.75

SMILES: COc1ccc(S(=O)(=O)C2(C(=O)NO)CCN(Cc3ccc(-c4ccccn4)cc3)CC2)cc1
- inhibition in vivo at 25 mg/kg [2]: 78%
- pIC50 [3]: 8.22

SMILES: COc1ccc(S(=O)(=O)C2(C(=O)NO)CCN(CCc3ccccc3)CC2)cc1
- inhibition in vivo at 25 mg/kg [4]: 68%
- pIC50 (Collagenase 3): 8.05

SMILES: COc1ccc(S(=O)(=O)C2(C(=O)NO)CCN(Cc3ccccc3)CC2)cc1
- pIC50 [3]: 8.00

SMILES: COc1ccc(S(=O)(=O)C2(C(=O)NO)CCN(Cc3ccc(OCCN4CCCCC4)cc3)CC2)cc1
- inhibition in vivo at 25 mg/kg [5]: 53%
- inhibition in vivo at 25 mg/kg [6]: 56%
- pIC50 [3]: 8.52
- pIC50 (Collagenase 3): 8.52

SMILES: Cc1ccc(CN2CCC(C(=O)NO)(S(=O)(=O)c3ccc(OCc4ccc(Cl)cc4)cc3)CC2)cc1
- pIC50 (Collagenase 3): 8.22

SMILES: COc1ccc(S(=O)(=O)C2(C(=O)NO)CCN(Cc3ccc4ccccc4c3)CC2)cc1
- inhibition in vivo at 25 mg/kg [7]: 62%
- inhibition in vivo at 25 mg/kg [8]: 14%

SMILES: COc1ccc(S(=O)(=O)C2(C(=O)NO)CCN(CC=C(C)C)CC2)cc1
- inhibition in vivo at 25 mg/kg [9]: 57%
- inhibition [10]: 49%

SMILES: O=C(NO)C1(S(=O)(=O)c2ccc(Oc3ccc(Cl)cc3)cc2)CCNCC1
- pIC50 (Interstitial collagenase): 5.90
- pIC50 [3]: 8.70
- pIC50 [1]: 6.07
- pIC50 (Collagenase 3): 8.70

SMILES: COc1ccc(S(=O)(=O)C2(C(=O)NO)CCN(Cc3cccc(OC)c3)CC2)cc1
- inhibition in vivo at 25 mg/kg [11]: 70%
- pIC50 [3]: 8.05

SMILES: CC(C)CCOc1ccc(S(=O)(=O)C2(C(=O)NO)CCN(Cc3ccccc3)CC2)cc1
- inhibition in vivo at 25 mg/kg [2]: 80%
- inhibition in vivo at 10 mg/kg [12]: 34%
- pIC50 [3]: 8.40
- pIC50 (Collagenase 3): 8.70

SMILES: CCCCOc1ccc(S(=O)(=O)C2(C(=O)NO)CCN(Cc3ccc(Cl)c(Cl)c3)CC2)cc1
- inhibition in vivo at 25 mg/kg [2]: 14%
- pIC50 [3]: 7.70
- inhibition [10]: 57%
- pIC50 (Collagenase 3): 8.30

SMILES: COc1ccc(S(=O)(=O)C2(C(=O)NO)CCN(Cc3ccc(Br)cc3)CC2)cc1
- inhibition in vivo at 25 mg/kg [7]: 51%
- pIC50 [3]: 8.00
- inhibition [10]: 71%
- pIC50 (Collagenase 3): 8.70

SMILES: COc1ccc(S(=O)(=O)C2(C(=O)NO)CCN(C(C)(C)C)CC2)cc1
- inhibition [13]: 59%
- inhibition [10]: 9%

SMILES: CCCCOc1ccc(S(=O)(=O)C2(C(=O)NO)CCN(CC)CC2)cc1
- inhibition in vivo at 25 mg/kg [14]: 64%
- inhibition in vivo at 10 mg/kg [15]: 34%
- inhibition [10]: 51%
- pIC50 (Collagenase 3): 8.70

SMILES: COc1ccc(S(=O)(=O)C2(C(=O)NO)CCN(Cc3ccc(-c4ccccc4)cc3)CC2)cc1
- inhibition in vivo at 25 mg/kg [9]: 29%
- pIC50 (Interstitial collagenase): 5.88
- pIC50 [3]: 7.89
- pIC50 [1]: 6.21
- pIC50 (Collagenase 3): 8.52

SMILES: COc1ccc(S(=O)(=O)C2(C(=O)NO)CCN(Cc3ccc(F)cc3)CC2)cc1
- inhibition in vivo at 25 mg/kg [16]: 83%
- pIC50 [3]: 7.80
- pIC50 (Collagenase 3): 8.70

SMILES: CCN1CCC(C(=O)NO)(S(=O)(=O)c2ccc(Oc3ccc(Cl)cc3)cc2)CC1
- inhibition in vivo at 25 mg/kg [17]: 90%
- inhibition in vivo at 10 mg/kg [18]: 75%
- pIC50 [3]: 9.00
- pIC50 (Collagenase 3): 9.00

SMILES: CCCCN1CCC(C(=O)NO)(S(=O)(=O)c2ccc(OC)cc2)CC1
- inhibition in vivo at 25 mg/kg [16]: 56%
- inhibition [13]: 56%
- inhibition [10]: 15%

SMILES: CCCCOc1ccc(S(=O)(=O)C2(C(=O)NO)CCN(CCOc3ccccc3)CC2)cc1
- inhibition in vivo at 25 mg/kg [19]: 29%
- pIC50 [3]: 8.30

SMILES: CCCCOc1ccc(S(=O)(=O)C2(C(=O)NO)CCOCC2)cc1
- pIC50 (Interstitial collagenase): 5.86
- pIC50 [3]: 8.04
- pIC50 [1]: 6.75
- pIC50 (Collagenase 3): 8.85

SMILES: COc1ccc(CCN2CCC(C(=O)NO)(S(=O)(=O)c3ccc(OC)cc3)CC2)cc1
- inhibition in vivo at 25 mg/kg [4]: 48%
- inhibition [10]: 53%
- pIC50 (Collagenase 3): 8.70

SMILES: COc1ccc(CN2CCC(C(=O)NO)(S(=O)(=O)c3ccc(Oc4ccc(Cl)cc4)cc3)CC2)cc1
- inhibition in vivo at 25 mg/kg [20]: 93%
- pIC50 (Interstitial collagenase): 6.31
- pIC50 [1]: 6.31

SMILES: CCCCOc1ccc(S(=O)(=O)C2(C(=O)NO)CCN(Cc3cccc(OC)c3)CC2)cc1
- inhibition in vivo at 25 mg/kg [21]: 82%
- pIC50 [3]: 8.52

SMILES: COc1ccc(S(=O)(=O)C2(C(=O)NO)CCN(CCCOc3ccccc3)CC2)cc1
- inhibition in vivo at 25 mg/kg [22]: 28%
- inhibition [10]: 50%
- pIC50 (Collagenase 3): 8.40

SMILES: CCCCOc1ccc(S(=O)(=O)C2(C(=O)NO)CCN(Cc3ccc(OCCN4CCCCC4)cc3)CC2)cc1
- inhibition in vivo at 25 mg/kg [23]: 98%
- inhibition in vivo at 5 mg/kg [24]: 56%
- inhibition in vivo at 5 mg/kg [25]: 33%
- inhibition in vivo at 10 mg/kg [26]: 67%

SMILES: COc1ccc(S(=O)(=O)C2(C(=O)NO)CCN(C3CCCCCCC3)CC2)cc1
- inhibition in vivo at 25 mg/kg [27]: 71%
- inhibition [10]: 22%

SMILES: COc1ccc(S(=O)(=O)C2(C(=O)NO)CCN(Cc3ccc(Cl)c(Cl)c3)CC2)cc1
- inhibition in vivo at 25 mg/kg [7]: 47%
- pIC50 [3]: 8.22
- pIC50 (Collagenase 3): 8.70

SMILES: COc1ccc(S(=O)(=O)C2(C(=O)NO)CCN(CCOc3ccccc3)CC2)cc1
- inhibition in vivo at 25 mg/kg [19]: 6%
- pIC50 [3]: 7.59
- pIC50 (Collagenase 3): 8.52
